The text below walks through data of ChEMBL document CHEMBL1641508, “Effect of structurally constrained oxime-ether linker on PPAR subtype selectivity: Discovery of a novel and potent series of PPAR-pan agonists” (Bioorg Med Chem, 2011).

pEC50: −log10 of the molar value.

The target in one assay is T1, Peroxisome proliferator-activated receptor alpha (Homo sapiens) (UniProt Q07869).
T1 sequence (whole entry): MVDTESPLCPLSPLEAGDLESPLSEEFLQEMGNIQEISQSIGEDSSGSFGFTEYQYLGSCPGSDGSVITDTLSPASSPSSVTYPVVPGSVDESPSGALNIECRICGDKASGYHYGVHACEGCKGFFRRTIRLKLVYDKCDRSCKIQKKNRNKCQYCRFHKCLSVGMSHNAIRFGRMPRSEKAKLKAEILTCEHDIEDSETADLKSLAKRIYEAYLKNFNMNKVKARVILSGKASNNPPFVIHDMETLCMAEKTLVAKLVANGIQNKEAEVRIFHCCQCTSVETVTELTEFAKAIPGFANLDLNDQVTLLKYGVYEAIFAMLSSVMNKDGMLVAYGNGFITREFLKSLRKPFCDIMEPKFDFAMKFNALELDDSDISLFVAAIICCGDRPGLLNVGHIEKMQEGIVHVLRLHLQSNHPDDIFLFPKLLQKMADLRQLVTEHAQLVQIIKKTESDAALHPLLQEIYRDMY
Nature of the assay: Agonist activity at human PPARalpha expressed in HepG2 cells co-transfected with PPRE3-TK-luc assessed as beta-galactosidase activity after 20 to 22 hrs by luciferase based transactivation assay relative to WY-14643. Format: functional, cell-based. The gist of the method:
(§1)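 HepG2 (MEM, 10% FBS, NEAA, pyruvate, pen/strep) seeded 400,000 cells/well, transfected (Superfect) with pSG5 vector carrying full-length hPPAR cDNA plus PPRE3-TK-luc; 3 h at 37 °C, 5% CO2, then ligand-containing medium added, 20–22 h.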
In the case of `Cc1cc(SCc2sc(-c3ccc(C(F)(F)F)cc3)nc2C)ccc1OCC(=O)O`, the Emax was 76.9%.
`CC/C(=N\OCc1nc(-c2ccc(C)cc2)oc1C)c1ccc(OCC(=O)O)cc1`: the Emax is 68.5%.
On the same count and under the same terms, for `C/C(=N\OCc1nc(-c2ccc(C)cc2)oc1C)c1ccc(OCC(=O)O)cc1` the value was 51.1%; for `Cc1cc(/C(=N/OCc2sc(-c3ccc(C(F)(F)F)cc3)nc2C)C2CCCCC2)ccc1OCC(=O)O`, 57.9%.
On to `CCC/C(=N\OCc1sc(-c2ccc(C(F)(F)F)cc2)nc1C)c1ccc(OCC(=O)O)c(C)c1`, for which the Emax stood at 58.7%.
Still for that read-out and setting: for `Cc1cc(/C(=N/OCc2nc(-c3ccccc3)oc2C)C2CCCCC2)ccc1OCC(=O)O` the value was 9.7%.
Same read-out and setting: for `C/C(=N\OCc1nc(-c2ccccc2)oc1C)c1ccc(OCC(=O)O)cc1` the value was 58.8%; for `CC/C(=N\OCc1nc(-c2ccc(C)cc2)oc1C)c1ccc(OCC(=O)O)c(C)c1`, 72.6%.
Still for that read-out and setting: for `CC/C(=N\OCc1sc(-c2ccc(C(F)(F)F)cc2)nc1C)c1ccc(OCC(=O)O)c(C)c1` the value was 96.4%.

A further assay has as its target T2, Peroxisome proliferator-activated receptor alpha (Homo sapiens, UniProt Q07869).
T2 sequence (Q07869 whole entry): T1 sequence (whole entry)
Nature of the assay: Agonist activity at human PPARalpha expressed in HepG2 cells co-transfected with PPRE3-TK-luc assessed as beta-galactosidase activity after 20 to 22 hrs by luciferase based transactivation assay. In kind it is functional, cell-based.
As to `Cc1cc(/C(=N/OCc2sc(-c3ccc(C(F)(F)F)cc3)nc2C)C2CCCCC2)ccc1OCC(=O)O`, the pEC50 was 5.80.
On the same count and under the same terms, with `CC/C(=N\OCc1sc(-c2ccc(C(F)(F)F)cc2)nc1C)c1ccc(OCC(=O)O)c(C)c1` the figure was 6.92.

A further assay has as its target T3, Peroxisome proliferator-activated receptor gamma (Homo sapiens, UniProt P37231).
T3 sequence (P37231 whole entry): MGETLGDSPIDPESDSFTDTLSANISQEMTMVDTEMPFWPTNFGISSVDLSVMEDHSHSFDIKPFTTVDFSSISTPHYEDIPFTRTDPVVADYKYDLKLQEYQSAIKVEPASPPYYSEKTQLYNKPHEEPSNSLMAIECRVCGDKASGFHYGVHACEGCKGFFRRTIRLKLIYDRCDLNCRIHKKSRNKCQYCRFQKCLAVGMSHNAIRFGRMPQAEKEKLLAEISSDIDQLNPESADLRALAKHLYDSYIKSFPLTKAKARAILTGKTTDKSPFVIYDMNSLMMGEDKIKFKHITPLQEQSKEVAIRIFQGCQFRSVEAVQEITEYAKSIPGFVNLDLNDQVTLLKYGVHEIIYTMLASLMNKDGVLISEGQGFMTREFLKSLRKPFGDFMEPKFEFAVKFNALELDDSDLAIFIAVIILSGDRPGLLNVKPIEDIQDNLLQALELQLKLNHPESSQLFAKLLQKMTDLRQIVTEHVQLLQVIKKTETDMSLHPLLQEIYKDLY
Format: functional, cell-based, HepG2.
`CC(C)(Oc1ccc(CCNC(=O)c2ccc(Cl)cc2)cc1)C(=O)O` [BEZAFIBRATE] gave a negative logarithm of the EC50 (pEC50) of 4.24.
Still for that read-out and setting: with `Cc1cc(/C(=N/OCc2sc(-c3ccc(C(F)(F)F)cc3)nc2C)C2CCCCC2)ccc1OCC(=O)O` the figure was 6.00; with `CC/C(=N\OCc1sc(-c2ccc(C(F)(F)F)cc2)nc1C)c1ccc(OCC(=O)O)c(C)c1`, 6.10.

For a further assay, the target named is T4, Peroxisome proliferator-activated receptor delta (Homo sapiens) (UniProt Q03181).
T4 sequence (whole entry): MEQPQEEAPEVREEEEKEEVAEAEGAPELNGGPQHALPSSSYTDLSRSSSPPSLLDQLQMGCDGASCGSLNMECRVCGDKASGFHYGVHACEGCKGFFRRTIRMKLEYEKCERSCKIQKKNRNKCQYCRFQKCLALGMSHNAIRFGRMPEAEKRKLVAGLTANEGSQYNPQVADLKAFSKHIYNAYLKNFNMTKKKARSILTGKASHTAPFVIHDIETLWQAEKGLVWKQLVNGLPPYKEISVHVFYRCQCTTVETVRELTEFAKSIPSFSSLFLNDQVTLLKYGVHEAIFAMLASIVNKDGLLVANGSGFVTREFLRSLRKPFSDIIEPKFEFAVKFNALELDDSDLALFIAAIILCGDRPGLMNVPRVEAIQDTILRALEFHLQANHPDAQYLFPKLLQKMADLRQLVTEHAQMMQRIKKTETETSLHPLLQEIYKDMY
Nature of the assay: Agonist activity at human PPARdelta expressed in HepG2 cells co-transfected with PPRE3-TK-luc assessed as beta-galactosidase activity after 20 to 22 hrs by luciferase based transactivation assay relative to GW-501516. In kind it is functional, cell-based. The gist of the method:
as §1
`CC/C(=N\OCc1nc(-c2ccc(C)cc2)oc1C)c1ccc(OCC(=O)O)cc1`: the Emax worked out at 49.2%.
Same read-out and setting: with `C/C(=N\OCc1nc(-c2ccc(C)cc2)oc1C)c1ccc(OCC(=O)O)cc1` the figure was 48.1%.
On the same count and under the same terms, for `Cc1cc(/C(=N/OCc2sc(-c3ccc(C(F)(F)F)cc3)nc2C)C2CCCCC2)ccc1OCC(=O)O` the value was 98.7%; for `CCC/C(=N\OCc1sc(-c2ccc(C(F)(F)F)cc2)nc1C)c1ccc(OCC(=O)O)c(C)c1`, 48.3%.
Still for that read-out and setting: for `Cc1cc(/C(=N/OCc2nc(-c3ccccc3)oc2C)C2CCCCC2)ccc1OCC(=O)O` the value was 58.8%; for `C/C(=N\OCc1nc(-c2ccccc2)oc1C)c1ccc(OCC(=O)O)cc1`, 52.1%; for `CC/C(=N\OCc1nc(-c2ccc(C)cc2)oc1C)c1ccc(OCC(=O)O)c(C)c1`, 56.3%.
`CC/C(=N\OCc1sc(-c2ccc(C(F)(F)F)cc2)nc1C)c1ccc(OCC(=O)O)c(C)c1`: the Emax was 61.9%.

The target in the next assay is T5, Peroxisome proliferator-activated receptor delta (Homo sapiens, UniProt Q03181).
T5 sequence (Q03181 whole entry): T4 sequence (whole entry)
Nature of the assay: Agonist activity at human PPARdelta expressed in HepG2 cells co-transfected with PPRE3-TK-luc assessed as beta-galactosidase activity after 20 to 22 hrs by luciferase based transactivation assay. In kind it is functional, cell-based.
As for `CC(C)(Oc1ccc(CCNC(=O)c2ccc(Cl)cc2)cc1)C(=O)O` [BEZAFIBRATE], the negative logarithm of the EC50 (pEC50) was 4.72.
Still for that read-out and setting: for `Cc1cc(/C(=N/OCc2sc(-c3ccc(C(F)(F)F)cc3)nc2C)C2CCCCC2)ccc1OCC(=O)O` the value was 6.15.
The same measure, in the same setting: with `CC/C(=N\OCc1sc(-c2ccc(C(F)(F)F)cc2)nc1C)c1ccc(OCC(=O)O)c(C)c1` the figure was 6.10.

For another assay, the system named is Mus musculus. As to the kind of experiment: Antihyperglycemic activity in db/db mouse assessed as reduction of serum glucose level at 3 mg/kg, po qd for 14 days relative to control. Details: scale not given: the % may be the effect or the level left. Format: functional. The gist of the method: (§2)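 Male db/db mice, 12–14 weeks, 30–40 g, tail-bled before the study. Groups of six were matched for plasma glucose, TG and TC. Dosing was oral once daily for 14 days, with vehicle 0.5% methylcellulose in water, and mice were fed ad libitum. About 1 h after the last dose, mice were tail-bled and serum/plasma glucose and TG measured. Values are % change versus vehicle-treated mice, mean ± SD (n = 6).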
`CCO[C@@H](Cc1ccc(OCCc2ccc(OS(C)(=O)=O)cc2)cc1)C(=O)O` [TESAGLITAZAR]: the Activity is -60.2%.

The next assay concerns Mus musculus. Nature of the assay: Antihyperlipidemic activity in db/db mouse assessed as reduction of serum triglyceride level at 3 mg/kg, po qd for 14 days relative to control. On the set-up: scale not given: the % may be the effect or the level left. In kind it is functional. The gist of the method: as §2
In the case of `CCO[C@@H](Cc1ccc(OCCc2ccc(OS(C)(=O)=O)cc2)cc1)C(=O)O` [TESAGLITAZAR], the Activity is -54.4%.

In general, pEC50 refers to the negative decadic logarithm of the EC50, by convention in mol/L.
